Measured values taken from ChEMBL document CHEMBL2150869, “Superpotent [Dmt¹] dermorphin tetrapeptides containing the 4-aminotetrahydro-2-benzazepin-3-one scaffold with mixed μ/δ opioid receptor agonistic properties” (J Med Chem, 2011).
Calls of active or inactive are those of the source. No cut-off for these calls is given here. Where a SMILES comes first, the peptide text is derived from it. [ ]: non-standard residue; d: D form. Dmt = Cc1cc(O)cc(C)c1C[C@H](N)C(=O)O; dNMeA = CN[C@H](C)C(=O)O; Sar = CNCC(=O)O

Experiments:
[1] = target: Mu-type opioid receptor (Rattus norvegicus, UniProt P33535); assay: Displacement of [3H]naloxone from MOR in rat brain homogenates by liquid scintillation counting; type: tissue-based
Sequence of Mu-type opioid receptor (Rattus norvegicus, UniProt P33535) (P33535 whole entry): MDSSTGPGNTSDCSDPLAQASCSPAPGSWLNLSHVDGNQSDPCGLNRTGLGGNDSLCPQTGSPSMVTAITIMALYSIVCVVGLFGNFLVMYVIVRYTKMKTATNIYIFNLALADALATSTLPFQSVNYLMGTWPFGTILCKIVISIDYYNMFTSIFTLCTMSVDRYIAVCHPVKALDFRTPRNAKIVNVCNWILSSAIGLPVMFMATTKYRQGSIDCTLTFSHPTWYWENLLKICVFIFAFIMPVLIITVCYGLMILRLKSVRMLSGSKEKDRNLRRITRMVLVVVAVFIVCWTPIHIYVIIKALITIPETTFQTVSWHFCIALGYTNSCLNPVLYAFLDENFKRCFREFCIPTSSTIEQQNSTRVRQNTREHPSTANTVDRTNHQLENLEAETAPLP

[2] = target: T1, Delta-type opioid receptor (Homo sapiens, UniProt P41143); assay: Agonist activity at human DOR expressed in HEK293 cell membrane assessed as inhibition of forskolin-induced cAMP accumulation by liquid scintillation counting; type: functional, cell membranes
T1 sequence (P41143 whole entry): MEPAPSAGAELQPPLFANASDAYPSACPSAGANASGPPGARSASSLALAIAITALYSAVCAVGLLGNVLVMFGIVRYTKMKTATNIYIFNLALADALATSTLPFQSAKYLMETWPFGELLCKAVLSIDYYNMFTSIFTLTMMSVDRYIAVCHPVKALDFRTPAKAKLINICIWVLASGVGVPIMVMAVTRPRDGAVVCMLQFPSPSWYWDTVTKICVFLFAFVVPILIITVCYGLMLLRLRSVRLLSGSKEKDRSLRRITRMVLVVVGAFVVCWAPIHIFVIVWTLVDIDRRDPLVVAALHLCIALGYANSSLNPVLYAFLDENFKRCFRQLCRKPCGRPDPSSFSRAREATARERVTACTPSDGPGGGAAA
Procedure, shortened: (§1)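 HEK293 cells stably expressing the μ- or δ-opioid receptor, prelabelled for 24 h with [3H]adenine. Cells treated with ligand (10 fM to 10 μM or 1 pM to 10 μM) plus 50 μM forskolin for 30 min at 37 °C. Read-out is [3H]cAMP over total [3H]adenine nucleotides by scintillation counting, given as percent of forskolin-stimulated accumulation.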

[3] = target: Delta-type opioid receptor (Rattus norvegicus, UniProt P33533); assay: Displacement of [3H]deltorphin2 from DOR in rat brain homogenates by liquid scintillation counting; type: tissue-based
Sequence of Delta-type opioid receptor (Rattus norvegicus, UniProt P33533) (P33533 whole entry): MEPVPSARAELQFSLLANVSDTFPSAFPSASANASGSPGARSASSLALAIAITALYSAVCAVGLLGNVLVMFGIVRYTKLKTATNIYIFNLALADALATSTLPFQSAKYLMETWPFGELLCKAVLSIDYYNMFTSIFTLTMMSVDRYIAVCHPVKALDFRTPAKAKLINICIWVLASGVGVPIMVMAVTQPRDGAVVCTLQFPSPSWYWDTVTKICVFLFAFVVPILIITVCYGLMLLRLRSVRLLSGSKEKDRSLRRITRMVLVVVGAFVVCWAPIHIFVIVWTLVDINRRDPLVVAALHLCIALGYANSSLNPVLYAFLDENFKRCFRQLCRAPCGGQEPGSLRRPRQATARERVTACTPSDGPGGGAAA

[4] = target: T2, Mu-type opioid receptor (Homo sapiens, UniProt P35372); assay: Displacement of [3H]diprenorphine from human MOR expressed in HEK293 cell membrane by liquid scintillation counting; type: cell membranes
T2 sequence (P35372 whole entry): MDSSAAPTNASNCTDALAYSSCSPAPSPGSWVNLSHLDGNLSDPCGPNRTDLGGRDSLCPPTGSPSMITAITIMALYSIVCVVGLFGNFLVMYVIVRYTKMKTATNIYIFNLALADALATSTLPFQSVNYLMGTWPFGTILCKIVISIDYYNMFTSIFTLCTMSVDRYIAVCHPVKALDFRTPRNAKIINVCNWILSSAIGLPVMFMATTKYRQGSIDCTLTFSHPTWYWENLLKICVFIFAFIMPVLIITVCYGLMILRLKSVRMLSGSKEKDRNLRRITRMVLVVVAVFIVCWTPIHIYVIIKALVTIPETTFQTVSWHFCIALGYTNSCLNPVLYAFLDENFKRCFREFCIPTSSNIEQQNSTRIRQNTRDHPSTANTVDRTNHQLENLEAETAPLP
Procedure, shortened: (§2)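 Membranes (20 μg) from HEK293 cells stably expressing μ- or δ-OR incubated with [3H]diprenorphine (3.75 nM) for 45 min at 30 °C in 50 mM Tris-HCl pH 7.5, 100 mM NaCl, 10 mM MgCl2. Nonspecific binding defined with 10 μM naloxone. Bound ligand collected by GF/C filtration and counted by liquid scintillation.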

[5] = target: T3, Opioid receptors; mu and delta (Mus musculus, UniProt P42866+P32300); assay: Agonist activity at MOR/DOR in NMRI mouse spinal cord assessed as reduction in spinal cord network activity by electrophysiology assay; type: functional
Procedure, shortened: (§3)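 Primary neuronal networks from frontal cortex or spinal cord grown on microelectrode array neurochips for 4 weeks to 3 months. Accumulating concentrations from 1 fM to 100 μM (nine steps), each recorded for 1 h at 37 °C, pH 7.4. Spike rate and burst duration taken from the last 30 min stable phase in 60 s bins. EC50 obtained by logistic dose-response fitting.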

[6] = target: Opioid receptors; mu and delta (Mus musculus) (UniProt P42866+P32300); assay: Agonist activity at MOR/DOR in NMRI mouse frontal cortex or spinal cord networks assessed as reduction in spinal cord network activity by electrophysiology assay relative to gabapentin; type: functional, tissue-based; design: scale not given: the % may be the effect or the level left
Sequence of Opioid receptors; mu and delta (Mus musculus) (P32300 whole entry, looked up): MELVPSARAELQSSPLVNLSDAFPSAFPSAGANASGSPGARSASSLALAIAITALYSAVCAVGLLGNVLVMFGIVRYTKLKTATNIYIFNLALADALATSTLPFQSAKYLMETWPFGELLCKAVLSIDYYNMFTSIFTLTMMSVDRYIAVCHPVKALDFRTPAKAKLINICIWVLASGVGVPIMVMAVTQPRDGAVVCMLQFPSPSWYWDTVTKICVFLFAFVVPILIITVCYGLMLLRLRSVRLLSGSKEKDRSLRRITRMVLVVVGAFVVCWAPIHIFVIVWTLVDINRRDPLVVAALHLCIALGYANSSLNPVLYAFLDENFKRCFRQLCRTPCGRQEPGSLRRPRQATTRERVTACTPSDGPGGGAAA
Sequence of Opioid receptors; mu and delta (Mus musculus) (P42866 whole entry, looked up): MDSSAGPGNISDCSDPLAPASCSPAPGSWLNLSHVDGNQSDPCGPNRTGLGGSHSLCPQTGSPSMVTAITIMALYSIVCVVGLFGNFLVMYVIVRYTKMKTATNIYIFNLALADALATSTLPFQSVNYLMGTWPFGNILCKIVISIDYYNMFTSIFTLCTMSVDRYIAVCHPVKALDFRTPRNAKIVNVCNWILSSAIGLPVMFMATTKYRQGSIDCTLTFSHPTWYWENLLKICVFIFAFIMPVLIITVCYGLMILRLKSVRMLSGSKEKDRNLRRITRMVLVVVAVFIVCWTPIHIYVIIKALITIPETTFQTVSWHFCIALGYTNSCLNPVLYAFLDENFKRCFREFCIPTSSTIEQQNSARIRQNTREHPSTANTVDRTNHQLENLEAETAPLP

[7] = target: T3, Opioid receptors; mu and delta; assay: Agonist activity at MOR/DOR in NMRI mouse frontal cortex assessed as reduction in spinal cord network activity by electrophysiology assay; type: functional, tissue-based; procedure, shortened: as §3
[8] = target: Kappa-type opioid receptor (Homo sapiens, UniProt P41145); assay: Displacement of [3H]diprenorphine from human KOR expressed in HEK293 cell membrane by liquid scintillation counting; type: cell membranes
Sequence of Kappa-type opioid receptor (P41145 whole entry): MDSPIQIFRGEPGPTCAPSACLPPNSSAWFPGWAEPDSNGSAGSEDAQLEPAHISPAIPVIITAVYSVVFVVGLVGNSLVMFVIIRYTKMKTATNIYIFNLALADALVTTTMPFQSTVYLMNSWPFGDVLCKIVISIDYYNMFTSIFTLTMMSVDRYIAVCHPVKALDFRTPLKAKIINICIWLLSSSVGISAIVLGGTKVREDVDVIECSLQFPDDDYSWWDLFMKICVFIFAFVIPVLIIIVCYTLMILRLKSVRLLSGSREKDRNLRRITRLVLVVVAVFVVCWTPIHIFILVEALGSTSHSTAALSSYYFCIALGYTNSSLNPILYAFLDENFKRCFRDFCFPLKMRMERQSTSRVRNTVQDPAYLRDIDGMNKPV

[9] = target: T1, Delta-type opioid receptor; assay: Agonist activity at human DOR expressed in HEK293 cell membrane assessed as inhibition of forskolin-induced cAMP accumulation by liquid scintillation counting relative to control; type: functional, cell membranes
[10] = target: T2, Mu-type opioid receptor; assay: Agonist activity at human MOR expressed in HEK293 cell membrane assessed as inhibition of forskolin-induced cAMP accumulation by liquid scintillation counting relative to control; type: functional, cell membranes
[11] = target: T1, Delta-type opioid receptor; assay: Displacement of [3H]diprenorphine from human DOR expressed in HEK293 cell membrane by liquid scintillation counting; type: cell membranes; procedure, shortened: as §2
[12] = species on record: Rattus norvegicus; assay: Selectivity index, ratio of EC50 for rat brain DOR to EC50 for rat brain MOR by cAMP accumulation assay
[13] = target: T1, Delta-type opioid receptor; assay: Agonist activity at human DOR expressed in HEK293 cells assessed as stimulation of ERK1/2 phosphorylation at 1 uM after 2 mins by Western blotting; type: functional, cell-based
Procedure, shortened: (§4)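 HEK293 cells stably expressing the μ- or δ-opioid receptor, serum-starved 16 h, then exposed to ligand at 37 °C for the indicated times. Whole lysates run on 10% SDS-PAGE and immunoblotted for phospho-ERK1/2, with the blot reprobed for total ERK as loading control. Three independent experiments.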

[14] = target: T2, Mu-type opioid receptor; assay: Agonist activity at human MOR expressed in HEK293 cell membrane assessed as inhibition of forskolin-induced cAMP accumulation by liquid scintillation counting; type: functional, cell membranes; procedure, shortened: as §1
[15] = target: T2, Mu-type opioid receptor; assay: Agonist activity at human MOR expressed in HEK293 cells assessed as stimulation of ERK1/2 phosphorylation at 1 uM after 2 mins by Western blotting; type: functional, cell-based; procedure, shortened: as §4
[16] = species on record: Homo sapiens; assay: Selectivity index, ratio of Ki for human DOR to Ki for human MOR by radioligand displacement assay; procedure, shortened: as §2
[17] = target: T2, Mu-type opioid receptor; assay: Agonist activity at human MOR expressed in HEK293 cells assessed as stimulation of ERK1/2 phosphorylation at […] after 2 mins by Western blotting; type: functional, cell-based; procedure, shortened: as §4

| SMILES | IC50 [1] [µM] | EC50 [2] [nM] | IC50 [3] [µM] | Ki [4] [µM] | EC50 [5] | Activity [6] [%] | EC50 [7] | Ki [8] [µM] | Emax [9] [%] | Emax [10] [%] | Ki [11] [µM] | Ratio EC50 [12] | Activity [13] | EC50 [14] [nM] | Activity [15] | Ratio Ki [16] | Activity [17] |
| --- | --- | --- | --- | --- | --- | --- | --- | --- | --- | --- | --- | --- | --- | --- | --- | --- | --- |
| C[C@H](C(=O)N[C@@H](Cc1ccccc1)C(=O)N(C)CC(N)=O)N(C)C(=O)[C@@H](N)Cc1ccc(O)cc1 (H-Y[dNMeA]F[Sar]-NH2) | 0.0281 | 960 | 0.0071 | 1.1 | 1060 nM | 3 | 5 ×10⁻¹² M | > 1000 | 74 | 77 | > 10 | 293 | Active | 3.28 | Active |  |  |
| Cc1cc(O)cc(C)c1C[C@H](N)C(=O)N[C@H](C)C(=O)N[C@H]1Cc2ccccc2CN(CC(N)=O)C1=O |  | 0.17 |  | 0.17 |  |  |  | > 1000 | 66 | 78 | 0.018 | 2.04 | Active | 0.0832 | Active | 0.106 |  |
| C[C@H](C(=O)N[C@H]1Cc2ccccc2CN(CC(N)=O)C1=O)N1Cc2cc(O)ccc2C[C@H](N)C1=O | 0.0208 |  | 0.0178 | 2.7 | 6.7 nM | 14 | 5.67 ×10⁻⁷ M | > 1000 | 79 | 78 | 0.16 |  | Active | 5.17 |  | 0.059 | Active |
| Cc1cc(O)cc(C)c1C[C@H](N)C(=O)N(C)[C@H](C)C(=O)N[C@H]1Cc2ccccc2CN(CC(N)=O)C1=O | 0.00095 | 0.016 | 0.00095 | 0.0148 | 1.3 nM | 21 | 1.61 ×10⁻¹⁵ M | > 1000 | 61 | 72 | 0.005 | 9.2 | Active | 0.00174 |  | 0.34 | Active |
| Cc1cc(O)cc(C)c1C[C@H](N)C(=O)N(C)[C@H](C)C(=O)N[C@@H](Cc1ccccc1)C(=O)N(C)CC(N)=O (H-[Dmt][dNMeA]F[Sar]-NH2) | 0.0003 | 4400 | 0.0049 | 0.06 | 2.87 ×10⁻¹⁰ M | 1 | 1.29 ×10⁻¹³ M | > 1000 | 72 | 71 | 0.13 | 55700 | Active | 0.079 | Active | 2.2 |  |
